From ChEMBL document CHEMBL2321771, “Inhibition of Ebola Virus Infection: Identification of Niemann-Pick C1 as the Target by Optimization of a Chemical Probe” (ACS Med Chem Lett, 2013)
The source made the active and inactive calls. The calls are words filed in the database; no cut-off is given here.

Columns and labels:
Lassa virus = experiment: Antiviral activity against Lassa virus by cell based luciferase reporter gene assay; assay type: functional, organism-based; settings: Mammarenavirus lassaense
[1] = test system: Vesicular stomatitis virus; experiment: Antiviral activity against Vesicular stomatitis virus by cell based luciferase reporter gene assay; assay type: functional, organism-based
Ebolavirus = experiment: Antiviral activity against Ebola virus by cell based luciferase reporter gene assay; assay type: functional, Ebola virus sp.; settings: Orthoebolavirus
[2] = target: T1, NPC intracellular cholesterol transporter 1 (Mus musculus) (UniProt O35604); experiment: Inhibition of mouse NPC1 interaction to Ebola virus GP expressed in LE/LY membrane of CHO cells by immunoblotting; assay type: cell-based
T1 sequence (whole entry): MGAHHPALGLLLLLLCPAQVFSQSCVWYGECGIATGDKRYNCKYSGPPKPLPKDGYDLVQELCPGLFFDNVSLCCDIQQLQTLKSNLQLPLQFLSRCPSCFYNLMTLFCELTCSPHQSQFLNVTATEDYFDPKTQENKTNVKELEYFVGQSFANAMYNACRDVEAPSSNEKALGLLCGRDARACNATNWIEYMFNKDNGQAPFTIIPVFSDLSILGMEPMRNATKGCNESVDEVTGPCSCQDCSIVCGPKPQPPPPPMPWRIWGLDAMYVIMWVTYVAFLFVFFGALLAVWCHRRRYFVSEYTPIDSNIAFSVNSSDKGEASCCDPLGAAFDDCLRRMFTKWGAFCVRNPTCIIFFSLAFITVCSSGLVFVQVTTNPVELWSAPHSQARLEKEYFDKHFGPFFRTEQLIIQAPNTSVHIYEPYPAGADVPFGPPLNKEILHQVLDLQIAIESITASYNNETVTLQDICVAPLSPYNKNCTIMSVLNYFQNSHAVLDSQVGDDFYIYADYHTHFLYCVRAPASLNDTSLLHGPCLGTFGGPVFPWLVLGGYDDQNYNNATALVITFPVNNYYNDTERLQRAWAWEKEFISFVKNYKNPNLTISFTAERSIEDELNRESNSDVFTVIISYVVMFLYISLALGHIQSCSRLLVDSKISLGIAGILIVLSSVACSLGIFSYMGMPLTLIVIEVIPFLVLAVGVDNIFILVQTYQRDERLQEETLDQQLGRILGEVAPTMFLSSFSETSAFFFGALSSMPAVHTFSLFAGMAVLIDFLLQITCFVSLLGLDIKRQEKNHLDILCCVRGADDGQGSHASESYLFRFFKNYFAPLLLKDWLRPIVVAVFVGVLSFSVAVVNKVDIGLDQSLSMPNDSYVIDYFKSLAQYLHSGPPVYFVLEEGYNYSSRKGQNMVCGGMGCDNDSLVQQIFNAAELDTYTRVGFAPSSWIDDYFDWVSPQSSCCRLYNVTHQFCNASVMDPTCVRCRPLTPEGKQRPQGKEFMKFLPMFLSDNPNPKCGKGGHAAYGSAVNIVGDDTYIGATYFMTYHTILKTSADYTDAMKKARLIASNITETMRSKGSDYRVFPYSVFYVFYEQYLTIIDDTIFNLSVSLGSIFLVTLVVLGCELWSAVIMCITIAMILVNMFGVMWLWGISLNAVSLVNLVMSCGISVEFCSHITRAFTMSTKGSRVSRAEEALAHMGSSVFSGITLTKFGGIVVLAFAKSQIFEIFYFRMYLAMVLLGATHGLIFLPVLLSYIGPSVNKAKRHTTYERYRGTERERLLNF
Summary of the method: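 Late endosome/lysosome membranes from NPC1-null CHO cells, or the same cells stably expressing mouse NPC1, were immobilized on ELISA plates. They were incubated with protease-cleaved Ebola GP in the presence of test compound at specified concentrations. After washing off unbound GP, membranes were solubilized in NP40 and bound GP was detected by GP1-antibody immunoblot. Results are representative of six experiments.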

[3] = target: T2, NPC intracellular cholesterol transporter 1 (Homo sapiens) (UniProt O15118); experiment: Binding affinity to human NPC1 expressed in LE/LY membrane of CHO cells at 25 uM by immunoblotting; assay type: cell membranes
T2 sequence (whole entry): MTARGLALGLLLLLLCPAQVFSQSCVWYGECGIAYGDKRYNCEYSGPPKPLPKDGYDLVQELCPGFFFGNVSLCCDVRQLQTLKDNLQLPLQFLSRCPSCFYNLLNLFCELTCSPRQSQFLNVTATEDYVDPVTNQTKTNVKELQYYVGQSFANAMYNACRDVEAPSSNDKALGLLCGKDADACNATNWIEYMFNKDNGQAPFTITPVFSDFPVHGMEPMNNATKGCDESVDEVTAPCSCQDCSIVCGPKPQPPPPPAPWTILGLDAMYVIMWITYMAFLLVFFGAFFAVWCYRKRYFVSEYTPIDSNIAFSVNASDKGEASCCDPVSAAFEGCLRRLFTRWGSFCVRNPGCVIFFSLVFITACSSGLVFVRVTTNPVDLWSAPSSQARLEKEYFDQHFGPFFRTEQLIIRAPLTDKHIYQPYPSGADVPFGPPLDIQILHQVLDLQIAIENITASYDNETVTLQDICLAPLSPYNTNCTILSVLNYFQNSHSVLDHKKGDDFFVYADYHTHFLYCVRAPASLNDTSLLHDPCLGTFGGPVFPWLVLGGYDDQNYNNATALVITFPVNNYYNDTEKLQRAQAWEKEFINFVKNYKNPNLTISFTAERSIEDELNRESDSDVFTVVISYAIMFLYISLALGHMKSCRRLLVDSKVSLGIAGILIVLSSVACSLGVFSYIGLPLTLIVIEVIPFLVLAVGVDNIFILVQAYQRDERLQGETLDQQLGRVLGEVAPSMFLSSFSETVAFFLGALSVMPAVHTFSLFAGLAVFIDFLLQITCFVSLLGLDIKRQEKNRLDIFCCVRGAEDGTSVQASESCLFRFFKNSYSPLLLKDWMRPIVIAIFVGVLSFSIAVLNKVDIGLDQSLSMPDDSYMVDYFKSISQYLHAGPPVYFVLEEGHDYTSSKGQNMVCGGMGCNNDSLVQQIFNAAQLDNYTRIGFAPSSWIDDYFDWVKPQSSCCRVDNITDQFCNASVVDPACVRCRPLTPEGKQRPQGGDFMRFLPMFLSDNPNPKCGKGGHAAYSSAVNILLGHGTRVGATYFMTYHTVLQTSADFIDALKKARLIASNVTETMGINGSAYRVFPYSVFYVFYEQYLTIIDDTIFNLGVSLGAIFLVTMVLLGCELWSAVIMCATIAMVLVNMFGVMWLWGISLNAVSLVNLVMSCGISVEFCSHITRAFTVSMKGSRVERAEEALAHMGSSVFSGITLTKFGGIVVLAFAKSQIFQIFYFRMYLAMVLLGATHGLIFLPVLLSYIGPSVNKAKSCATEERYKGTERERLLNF
Summary of the method: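 Purified late endosome/lysosome membranes came from NPC1-null CHO cells and CHO cells overexpressing human NPC1. […] Cross-linked proteins were click-labelled with Alexa Fluor 488 azide and detected by anti-Alexa 488 immunoblot. NPC1 was confirmed by anti-NPC1 immunoprecipitation and immunoblot.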

SMILES: COC(=O)c1ccc(COc2ccccc2CN2CCN(C(=O)CNC(=O)CC34CC5CC(CC(C5)C3)C4)CC2)cc1
- inhibition (Lassa virus): inactive
- inhibition [1]: inactive
- IC50 (Ebolavirus): 0.02 µM
- inhibition [2]: Active

SMILES: C#Cc1ccc(COc2ccc(N=[N+]=[N-])cc2CN2CCN(C(=O)CNC(=O)CC34CC5CC(CC(C5)C3)C4)CC2)cc1
- Activity [3]: Active
- inhibition [2]: Active
